These results are taken from ChEMBL document CHEMBL3085690, “Naturally occurring antimicrobial peptide OH-CATH30 selectively regulates the innate immune response to protect against sepsis” (J Med Chem, 2013).

Data set [1] is described as follows: Induction of IL-10 mRNA up-regulation in mouse BMDM at 20 ug/ml after 3 hrs by qRT-PCR analysis relative to control. Format: functional. An outline of the steps: (§1)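 Murine BMDMs stimulated with peptide, then target mRNA quantified by qRT-PCR. Expression normalized to GAPDH, with untreated cells set to 1.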
Data set [2] concerns BMDM. Kind of data set: Induction of CXCL2 mRNA up-regulation in mouse BMDM at 20 ug/ml after 3 hrs by qRT-PCR analysis. Format: functional. An outline of the steps:
as §1

For data set [3], the system named is BMDM. In words: Induction of CCL4 mRNA up-regulation in mouse BMDM at 20 ug/ml after 3 hrs by qRT-PCR analysis. Format: functional. An outline of the steps:
as §1

In data set [4] the test system is BMDM. Kind of data set: Induction of CCL2 mRNA up-regulation in mouse BMDM at 20 ug/ml after 3 hrs by qRT-PCR analysis. The class given is functional. In a few lines: as §1
Data set [5] is described as follows: Half life in Kunming mouse at 10 mg/kg, ip. The class given is ADME, organism-based. Further details: dose 10 mg/kg, route intraperitoneal. Particulars: in vivo.
In data set [6] the test system is Mus musculus. In words: Stimulation of innate immune response in Kunming mouse infected with Escherichia coli ATCC 25922 assessed as reduction of bacterial burden in peritoneal lavage by measuring survival rate at 10 mg/kg, ip administered 5 hrs before bacterial infection measured up to 7 days. The class given is functional, organism-based. Further details: dose 10 mg/kg. In a few lines:
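Peptide at 10 mg/kg ip was given 5 h before ip challenge with E. coli 25922 (2.5 × 10^8 CFU), P. aeruginosa 27853 (8 × 10^7 CFU) or S. aureus 25923 (2 × 10^8 CFU) per mouse. Viable bacteria were counted in peritoneal lavage collected in 2 mL of cold saline (n = 7, 6 and 8 respectively; unpaired t test). Survival was recorded for up to 7 days.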

Data set [7] addresses Transcription factor p65 (Mus musculus) (UniProt Q04207). In words: Activation of NFkappaB in mouse BMDM assessed as degradation of IkappaBalpha at 10 ug/ml after 15 to 30 mins by Western blotting. In a few lines: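 BMDMs (bone marrow cells grown in RPMI 1640 with 10% FCS and 20% L929-conditioned medium) stimulated, then lysates run on 10% SDS-PAGE and transferred to PVDF. Membranes blocked with 5% BSA and probed with phospho-ERK1/2 and total ERK1/2 antibodies, or with anti-IκBα. HRP anti-rabbit secondary, chemiluminescent detection.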

Data set [8] deals with MAP kinase p38 (Homo sapiens) (UniProt O15264+Q15759+Q16539+P53778). In words: Activation of p38 kinase in mouse BMDM assessed as phosphorylation at 10 ug/ml by Western blotting. Format: protein assay. Particulars: TDE = time-dependent effect, target entry is the homologue from another species. An outline of the steps:
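BMDMs cultured in RPMI 1640 with 10% FCS and 20% L929-conditioned medium. Lysates separated by 10% SDS-PAGE, blotted to PVDF and blocked in 5% BSA. Probed for phospho-JNK/JNK or phospho-p38/p38, then HRP goat anti-rabbit IgG, chemiluminescence read-out.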

Data set [9] can be described thus: Increase of CXCL2 production in mouse BMDM after 6 hrs by ELISA in presence of p38 MAPK inhibitor SB-202190. The class given is functional.
For data set [10], the system named is RAW264.7. In words: Inhibition of LTA-induced TNFalpha production in mouse RAW264.7 cells 2 to 50 ug/ml after 6 hrs by ELISA. Format: functional, cell-based.
Data set [11] deals with Mus musculus. In words: Stimulation of innate immune response in clodronate liposomes treated Kunming mouse monocytes depletion model assessed as recruitment of neutrophils at 10 mg/kg, ip. Format: functional, organism-based. The arrangement: dose 10 mg/kg.
In data set [12] the test system is Mus musculus. Kind of data set: Stimulation of innate immune response in neutropenic Kunming mouse infected with Pseudomonas aeruginosa ATCC 27853 assessed as increase of resident monocytes/macrophagess in peritoneal lavage at 10 mg/kg, ip. The class given is functional, organism-based. The arrangement: dose 10 mg/kg. An outline of the steps:
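Mice were made neutropenic with ip cyclophosphamide, 150 mg/kg on day 0 and 100 mg/kg on day 3. They were then injected ip with peptide at 10 mg/kg. Peritoneal cells were collected up to 24 h afterwards and typed by flow cytometry after GR1/F4/80 staining.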

Data set [13] has as its system Mus musculus. In words: Stimulation of innate immune response in Kunming mouse assessed as increase of monocytes/macrophages in peritoneal lavage at 10 mg/kg, ip after 5 hrs. Format: functional, organism-based. The arrangement: dose 10 mg/kg. An outline of the steps: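 Female Kunming mice were given peptide ip at 10 mg/kg. At 5 h, peritoneal cells were recovered by lavage with 2 mL PBS and counted. Cells were stained with anti-F4/80-PE and GR1-FITC for 30 min at room temperature and typed by flow cytometry: neutrophils GR1+/F4/80−, resident monocytes/macrophages GR1−/F4/80+, inflammatory monocytes GR1+/F4/80+. Data are mean ± SD from three mice, unpaired t test.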

In data set [14] the test system is Mus musculus. In words: Stimulation of innate immune response in Kunming mouse infected with Pseudomonas aeruginosa ATCC 27853 assessed as effect on CXCL2 production in peritoneal lavage at 10 mg/kg, ip after 3 hrs by ELISA. Format: functional, organism-based. Further details: dose 10 mg/kg. In a few lines: (§2)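 Mice were pretreated ip with peptide at 10 mg/kg 5 h before ip challenge with P. aeruginosa 27853 at 8 × 10^7 CFU/mouse. CCL2 and CXCL2 were measured in peritoneal lavage collected 3 h after inoculation. TNF-α and IL-6 were measured in serum collected 5 h after inoculation. All were read by ELISA; data are mean ± SD from four mice, unpaired t test.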

The subject of data set [15] is Mus musculus. In words: Stimulation of innate immune response in Kunming mouse infected with Pseudomonas aeruginosa ATCC 27853 assessed as effect on CCL2 production in peritoneal lavage at 10 mg/kg, ip after 3 hrs by ELISA. Format: functional, organism-based. Further details: dose 10 mg/kg. An outline of the steps: as §2
Data set [16] relates to Mus musculus. Kind of data set: Stimulation of innate immune response in Kunming mouse assessed as increase of TNFalpha level in peritoneal lavage at 10 mg/kg, ip after 5 hrs. The class given is functional, organism-based. The arrangement: dose 10 mg/kg. An outline of the steps: (§3)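 Female Kunming mice (18−22 g) received a single ip injection of peptide at 10 mg/kg in sterile saline. Peritoneal lavage was collected in 2 mL of cold sterile saline 5 h later, and cytokines and chemokines were measured by ELISA. Data are mean ± SD from four mice, compared by unpaired t test.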

The test system of data set [17] is Mus musculus. In words: Stimulation of innate immune response in Kunming mouse assessed as increase of CXCL1 level in peritoneal lavage at 10 mg/kg, ip after 5 hrs. The arrangement: dose 10 mg/kg. Format: functional, organism-based. In a few lines:
as §3

Data set [18] can be described thus: Cytotoxicity against mouse BMDM at 5 to 20 ug/ml by LDH release assay.
Data set [19] in a line: Increase of IL-1Ra protein level in mouse BMDM at 10 ug/ml after 18 hrs by ELISA. The class given is functional. In a few lines:
(§4)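 Bone marrow-derived macrophages (RPMI 1640, 10% FCS, 20% L929-conditioned medium) stimulated with peptide for 18 h. Cytokines and chemokines in culture supernatant quantified by sandwich ELISA. Mean ± SD from three independent experiments, unpaired t test.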

The nature of data set [20]: Increase of CXCL1 protein level in mouse BMDM at 10 ug/ml after 18 hrs by ELISA. Format: functional. An outline of the steps:
as §4

Data set [21] has as its system BMDM. Kind of data set: Increase of TNFalpha protein level in mouse BMDM at 20 ug/ml after 18 hrs by ELISA. The class given is functional. An outline of the steps: as §4
Data set [22] can be described thus: Induction of IL-1beta mRNA up-regulation in mouse BMDM at 20 ug/ml after 3 hrs by qRT-PCR analysis relative to control. The class given is functional. An outline of the steps:
as §1

A short description of data set [23]: Induction of IL-1Ra mRNA up-regulation in mouse BMDM at 20 ug/ml after 3 hrs by qRT-PCR analysis relative to control. The class given is functional. An outline of the steps:
as §1

Structures are written as SMILES. Active and inactive are the calls of the source. The rule behind the calls is not given here. Peptide text beside a SMILES is read from it.

Sequence of Transcription factor p65 (Mus musculus) (Q04207 whole entry): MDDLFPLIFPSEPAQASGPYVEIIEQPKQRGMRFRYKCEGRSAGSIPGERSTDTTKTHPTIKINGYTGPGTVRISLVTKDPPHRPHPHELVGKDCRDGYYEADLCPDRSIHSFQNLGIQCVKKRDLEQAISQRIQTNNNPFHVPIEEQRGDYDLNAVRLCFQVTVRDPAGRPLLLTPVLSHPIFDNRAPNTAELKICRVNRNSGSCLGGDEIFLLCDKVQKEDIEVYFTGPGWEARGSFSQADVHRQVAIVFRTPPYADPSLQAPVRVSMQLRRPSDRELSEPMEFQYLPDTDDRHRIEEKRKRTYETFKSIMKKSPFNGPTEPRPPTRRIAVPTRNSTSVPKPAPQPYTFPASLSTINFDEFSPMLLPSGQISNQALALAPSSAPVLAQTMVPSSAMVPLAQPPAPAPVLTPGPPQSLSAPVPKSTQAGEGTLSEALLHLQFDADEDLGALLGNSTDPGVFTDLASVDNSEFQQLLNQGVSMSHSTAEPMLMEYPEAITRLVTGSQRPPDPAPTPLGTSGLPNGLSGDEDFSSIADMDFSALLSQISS

With `CC[C@H](C)[C@H](NC(=O)[C@@H](NC(=O)[C@H](CCCNC(=N)N)NC(=O)[C@@H]1CCCN1C(=O)[C@H](CCCCN)NC(=O)[C@H](CCCCN)NC(=O)[C@H](Cc1ccccc1)NC(=O)[C@H](Cc1ccccc1)NC(=O)[C@H](CCCCN)NC(=O)[C@H](CCCCN)NC(=O)[C@H](C)NC(=O)[C@H](CCCNC(=N)N)NC(=O)[C@H](CCCCN)NC(=O)[C@H](CCCCN)NC(=O)[C@@H](NC(=O)[C@H](CO)NC(=O)[C@H](CC(N)=O)NC(=O)[C@H](CCCCN)NC(=O)[C@H](CC(C)C)NC(=O)[C@H](CCCCN)NC(=O)[C@H](CCCCN)NC(=O)[C@H](Cc1ccccc1)NC(=O)[C@H](Cc1ccccc1)NC(=O)[C@@H](N)CCCCN)C(C)C)C(C)C)C(=O)NCC(=O)N[C@H](C(=O)N[C@@H](CO)C(=O)N[C@H](C(=O)N1CCC[C@H]1C(=O)N[C@@H](Cc1ccccc1)C(=O)O)[C@@H](C)CC)C(C)C` (H-KFFKKLKNSVKKRAKKFFKKPRVIGVSIPF-OH), the “fold change (FC)” value in data set [1] is 5; in [22], 2.5; in data set [23], 25. The outcome in data set [2], in data set [3], in data set [4], in data set [6], in data set [12] and in data set [13] was Active. Further, the outcome in data set [14], in [15] and in data set [17] was Active. Moreover, in data set [5], the half-life was under 1 h. Further, the result in data set [7], in [11], in [16] and in data set [21] was inactive. In addition, the Activity result is “tde” in data set [8]; 464.9 pg/mL in data set [9]; “Non-toxic” in [18]; 232 pg/mL in data set [19]; 269 pg/mL in [20]. Besides, the inhibition entry in data set [10] is “inactive”.
